In article PMC2645920 (Journal of the American Chemical Society, 2008):

Legend:
Dynamic light scattering = type: physicochemical; conditions: 750 μM in 1X PBS
How it was run: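 Test compound dissolved in 1X PBS (pH 7.2), pre-filtered, and read at 22 °C with a 25 mW, 750 nm laser and a 90° detector. Detergent runs added 0.01% Triton-X 100. Each sample got ten repeat measurements, filtered on sum of squares and baseline error. Hr was derived by regularization from the autocorrelation decay. Intensity (kcps) is the mean of three or more measurements, compared with buffer.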

[1] = biological target: HIV-1 frameshift stimulatory sequence (FSS) RNA hairpin (Seq. F); experiment: Fluorescence titration; type: binding; conditions: FT
[2] = biological target: 5′-FAM-CCG-(CUG)10-CGG-3′ RNA (Seq. A); experiment: Fluorescence titration; type: binding; conditions: FT
[3] = tested on: (CUG)109 RNA – MBNL1 protein interaction; experiment: Enzyme Fragment Complementation; type: biochemical; conditions: EFC assay, immobilized (CUG)109 RNA, PL-MBNL1

Row | Compound | Hr (hydrodynamic radius) (Dynamic light scattering; pH 7.2) | Intensity (Dynamic light scattering; pH 7.2) | Hr (hydrodynamic radius) (Dynamic light scattering; pH 7.2 + Triton-X 100 (0.01%)) | Intensity (Dynamic light scattering; pH 7.2 + Triton-X 100 (0.01%)) | Kd [1] | Kd [2] | Inhibitory effect on (CUG)n – MBNL1 interaction [3]
1 | Nc1c(/N=N/c2ccc(-c3ccc(/N=N/c4cc(S(=O)(=O)O)c5ccccc5c4N)cc3)cc2)cc(S(=O)(=O)O)c2ccccc12 [Congo Red] | 69.25 nm | 242±10 kcps | 40.72 nm | 190±24 kcps |  |  | 
2 | (Quin-Cys-Pro-Phe)2 [Compound 5-5] |  |  |  |  | 350 ± 110 nM | > 40000 nM | do not show any inhibitory effect
